Data on one compound can be found in ChEMBL document CHEMBL4706740, “Structure-Activity Study of Nitazoxanide Derivatives as Novel STAT3 Pathway Inhibitors” (ACS Med Chem Lett, 2021).

Calls of active or inactive are those of the source. The rule behind the calls is not given here.

Data set [1] concerns HeLa. Briefly: Induction of cell cycle arrest in human HeLa cells assessed as accumulation at S phase at 20 uM measured after 24 hrs by flow cytometry analysis (reference value: 34.04%). It counts as functional. (In general: A flow cytometer gives signals particle by particle.)
A further data set concerns A549. The data set is described as follows: Antiproliferative activity against human A549 cells assessed as cell growth inhibition measured after 48 hrs by MTT assay. It is filed as functional, cell-based. The note with it: A549, 48 h. (In general: Tetrazolium assays rely on reduction of a dye to a coloured formazan, in cell work by metabolically active cells.)
The target in data set [2] is Signal transducer and activator of transcription 3 (Homo sapiens) (UniProt P40763). The data set is described as follows: Inhibition of STAT3 transcriptional activity in human HeLa cells assessed as downregulation of survivin expression upto 80 uM after 24 hrs by western blot analysis. It counts as cell-based. Conditions: dose microM <=80, time […]. In short, it runs like this: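 HeLa cells treated 24 h with a concentration series. Total cell lysates probed by Western blot with specific antibodies for the STAT3 target gene products cyclin D1, c-Myc and survivin.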
Background: Immunoblotting shows a protein as a band on a membrane.

For data set [3] the target is unchanged. The data set is described as follows: Inhibition of STAT3 in human HeLa cells assessed as decrease in phosphorylation of STAT3 at Tyr705 cells pretreated with Na3VO4 phosphatase inhibitor measured at 80 uM incubated for 1 hr by Western blot analysis. It is filed as cell-based. The method in brief:
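HeLa cells pretreated 15 min with 25 μM Na3VO4 (phosphatase inhibitor) before compound exposure. p-STAT3 (Tyr705) assessed by Western blot of total cell lysates with specific antibodies and compared with cells not given Na3VO4.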

Data set [4] shares this target. The data set is described as follows: Inhibition of STAT3 in human HeLa cells assessed as decrease in phosphorylation of STAT3 at Tyr705 upto 80 uM measured after 6 hrs by Western blot analysis. It counts as cell-based. Conditions: dose microM <=80, time 6.0 hrs. In short, it runs like this: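 Time course in HeLa cells given 80 μM compound, sampled from 15 min onward through multiple hours; parallel runs at 20 and 40 μM. Total cell lysates Western blotted for p-STAT3 (Tyr705), p-STAT3 (Ser727) and total STAT3.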

Data set [5] deals with HeLa. Briefly: Induction of apoptosis in human HeLa cells assessed as viable cells at 20 uM incubated for 24 hrs by Annexin V-FITC/PI staining based flow cytometry (reference value: 92.45%). It is filed as functional. Conditions: read-out: Activity.
For data set [6], the system named is HeLa. The data set is described as follows: Induction of cell cycle arrest in human HeLa cells assessed as accumulation at G2/M phase at 40 uM measured after 24 hrs by flow cytometry analysis (reference value: 11.81%). It is filed as functional.
A short description of data set [7]: Apparent oral clearance in Sprague-Dawley rat at 25 mg/kg, IG. The note with it: in vivo, read-out: CL(app) (converted). It is filed as ADME, organism-based. The method in brief:
(§1)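 Rats, n = 3 per group, received a single dose either intragastrically (25 mg/kg) or intravenously (5 mg/kg). Plasma concentration–time curves were used to derive t1/2α, t1/2β, Vd/F, CL/F, AUC0–∞, Tmax and Cmax. Absolute oral bioavailability was calculated from the ig and iv data.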

The test system of data set [8] is HeLa. Briefly: Induction of apoptosis in human HeLa cells assessed as early apoptotic cells at 10 uM incubated for 24 hrs by Annexin V-FITC/PI staining based flow cytometry (reference value: 2.84%). It counts as functional.
Data set [9] concerns the target Signal transducer and activator of transcription 3 (Homo sapiens) (UniProt P40763). Briefly: Binding affinity to GST-tagged human STAT3 using 5-carboxyfluorescein labelled peptide incubated for 1 hr by fluorescence polarization assay.
A short description of data set [10]: AUC (0 to infinity) in Sprague-Dawley rat at 5 mg/kg, iv. It is filed as ADME, organism-based. Conditions: in vivo. Also on record: route intravenous, time infinity, dose 5 mg/kg. The method in brief: as §1
Data set [11] concerns the target Signal transducer and activator of transcription 3 (Homo sapiens) (UniProt P40763). The data set is described as follows: Inhibition of STAT3 in human HeLa cells assessed as decrease in phosphorylation of STAT3 at Ser727 after 24 hrs by western blot analysis. It is filed as cell-based. Conditions: dose microM <=80, time […]. In short, it runs like this:
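HeLa cells were treated with graded doses for 1 h or 24 h. Total cell lysates were immunoblotted with specific antibodies against p-STAT3 (Tyr705), p-STAT3 (Ser727) and total STAT3.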

Data set [12] deals with HeLa. Briefly: Induction of apoptosis in human HeLa cells assessed as necrotic cells at 20 uM incubated for 24 hrs by Annexin V-FITC/PI staining based flow cytometry (reference value: 0.02%). It counts as functional.
The subject of data set [13] is HeLa. Briefly: Induction of apoptosis in human HeLa cells assessed as necrotic cells at 10 uM incubated for 24 hrs by Annexin V-FITC/PI staining based flow cytometry (reference value: 0.02%). It counts as functional.
For data set [14], the system named is HeLa. The data set is described as follows: Induction of cell cycle arrest in human HeLa cells assessed as accumulation at G2/M phase at 10 uM measured after 24 hrs by flow cytometry analysis (reference value: 11.81%). It is filed as functional.
Data set [15] can be described thus: Apparent volume of distribution in Sprague-Dawley rat at 5 mg/kg, iv. It counts as ADME, organism-based. Conditions: in vivo. In short, it runs like this:
as §1

Data set [16] is described as follows: Tmax in Sprague-Dawley rat at 25 mg/kg, IG. It counts as ADME, organism-based. The note with it: in vivo, po.
The test system of data set [17] is HeLa. Briefly: Induction of apoptosis in human HeLa cells assessed as viable cells at 10 uM incubated for 24 hrs by Annexin V-FITC/PI staining based flow cytometry (reference value: 92.45%). It counts as functional. The note with it: read-out: Activity.
In data set [18] the target is Proto-oncogene tyrosine-protein kinase Src (Homo sapiens) (UniProt P12931). The data set is described as follows: Inhibition of Src phosphorylation at Tyr416 in human Hela cells upto 80 uM after 24 hrs by Western blot analysis. Conditions: dose microM <=80, time […]. It is filed as cell-based.
Another data set concerns HT-29. The data set is described as follows: Antiproliferative activity against human HT29 cells assessed as cell growth inhibition measured after 48 hrs by MTT assay. It counts as functional, cell-based. Conditions: HT-29, 48 h.
For data set [19], the target named is T1, Signal transducer and activator of transcription 5A (Homo sapiens) (UniProt P42229).
T1 sequence (whole entry): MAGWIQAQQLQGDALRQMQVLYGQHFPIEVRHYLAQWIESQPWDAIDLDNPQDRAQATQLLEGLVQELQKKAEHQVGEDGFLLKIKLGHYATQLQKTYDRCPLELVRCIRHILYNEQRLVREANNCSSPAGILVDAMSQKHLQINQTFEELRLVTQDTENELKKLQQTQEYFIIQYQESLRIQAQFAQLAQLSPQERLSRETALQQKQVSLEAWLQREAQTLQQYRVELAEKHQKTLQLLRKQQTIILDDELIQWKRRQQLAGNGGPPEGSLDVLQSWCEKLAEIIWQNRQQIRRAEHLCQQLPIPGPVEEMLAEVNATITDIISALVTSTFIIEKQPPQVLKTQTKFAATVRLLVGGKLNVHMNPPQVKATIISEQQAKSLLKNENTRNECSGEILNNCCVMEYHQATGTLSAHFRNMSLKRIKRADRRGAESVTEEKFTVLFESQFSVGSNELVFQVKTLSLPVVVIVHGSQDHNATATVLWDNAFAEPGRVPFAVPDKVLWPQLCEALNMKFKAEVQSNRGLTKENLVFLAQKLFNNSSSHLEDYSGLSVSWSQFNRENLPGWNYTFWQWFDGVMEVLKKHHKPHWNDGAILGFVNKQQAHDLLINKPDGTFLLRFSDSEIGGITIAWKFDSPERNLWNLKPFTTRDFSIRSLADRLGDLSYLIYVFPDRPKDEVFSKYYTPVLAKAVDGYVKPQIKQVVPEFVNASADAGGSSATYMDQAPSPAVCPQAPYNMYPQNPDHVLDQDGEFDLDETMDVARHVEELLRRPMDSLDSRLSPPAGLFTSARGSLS
The data set is described as follows: Inhibition of STAT5 (unknown origin).

Data set [20] has as its system HeLa. The data set is described as follows: Antiproliferative activity against human HeLa cells assessed as cell growth inhibition measured after 48 hrs by MTT assay. It counts as functional, cell-based. In short, it runs like this: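 Growth was read by MTT assay, and IC50 was taken from the dose–response curve. Values are averages of three independent experiments.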

For data set [21], the system named is HeLa. The data set is described as follows: Induction of apoptosis in human HeLa cells assessed as early apoptotic cells at 20 uM incubated for 24 hrs by Annexin V-FITC/PI staining based flow cytometry (reference value: 2.84%). It is filed as functional.

Signal transducer and activator of transcription 3 (Homo sapiens), sequence (P40763 whole entry): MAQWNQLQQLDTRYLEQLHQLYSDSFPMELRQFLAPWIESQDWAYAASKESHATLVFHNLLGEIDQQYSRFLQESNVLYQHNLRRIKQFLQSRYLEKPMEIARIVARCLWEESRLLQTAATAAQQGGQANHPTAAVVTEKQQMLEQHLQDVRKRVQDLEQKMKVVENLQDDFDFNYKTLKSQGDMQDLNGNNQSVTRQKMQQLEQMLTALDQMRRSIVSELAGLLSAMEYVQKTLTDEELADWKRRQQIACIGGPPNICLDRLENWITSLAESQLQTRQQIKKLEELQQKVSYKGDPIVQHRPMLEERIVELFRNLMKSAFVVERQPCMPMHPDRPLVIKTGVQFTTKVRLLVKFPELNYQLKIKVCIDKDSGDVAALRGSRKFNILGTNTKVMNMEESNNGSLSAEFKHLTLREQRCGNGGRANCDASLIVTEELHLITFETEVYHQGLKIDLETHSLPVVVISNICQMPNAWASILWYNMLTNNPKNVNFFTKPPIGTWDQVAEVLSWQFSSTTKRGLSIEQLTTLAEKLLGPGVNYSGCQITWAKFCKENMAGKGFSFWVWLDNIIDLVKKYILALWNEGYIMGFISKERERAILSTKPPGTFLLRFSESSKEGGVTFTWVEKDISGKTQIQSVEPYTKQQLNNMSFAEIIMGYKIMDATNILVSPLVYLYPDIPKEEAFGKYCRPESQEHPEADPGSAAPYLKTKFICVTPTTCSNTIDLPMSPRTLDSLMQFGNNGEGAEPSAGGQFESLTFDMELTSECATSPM
Proto-oncogene tyrosine-protein kinase Src (Homo sapiens), sequence (P12931 2-536 limits assumed): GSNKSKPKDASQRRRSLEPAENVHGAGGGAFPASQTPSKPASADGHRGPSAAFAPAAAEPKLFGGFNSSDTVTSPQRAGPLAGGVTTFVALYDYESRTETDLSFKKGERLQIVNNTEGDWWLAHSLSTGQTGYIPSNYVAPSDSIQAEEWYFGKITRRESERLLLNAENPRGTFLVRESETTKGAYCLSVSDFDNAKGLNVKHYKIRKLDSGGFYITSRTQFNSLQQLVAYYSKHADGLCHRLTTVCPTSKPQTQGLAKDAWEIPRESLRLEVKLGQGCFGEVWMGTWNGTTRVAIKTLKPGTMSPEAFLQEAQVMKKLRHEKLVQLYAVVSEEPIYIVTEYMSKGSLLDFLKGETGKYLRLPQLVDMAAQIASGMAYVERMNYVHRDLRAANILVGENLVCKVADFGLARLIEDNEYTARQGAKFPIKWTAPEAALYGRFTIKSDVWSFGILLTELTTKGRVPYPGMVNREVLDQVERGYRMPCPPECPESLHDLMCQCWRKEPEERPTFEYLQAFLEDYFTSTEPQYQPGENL

Usually IC50 stands for the midpoint of a concentration-inhibition curve. The AUC(0-inf) is the area under the concentration-time curve extrapolated to infinity. A lower AUC(0-inf) goes with low exposure. What is called Vd/F is the volume of distribution divided by bioavailability. A word on the Tmax: it is the time at which the peak concentration occurs. Turning to `CC(=O)Oc1ccccc1C(=O)Nc1ncc([N+](=O)[O-])s1` [NITAZOXANIDE], the Activity in the data set on HeLa [1] worked out at 21.84%; in the data set with HeLa [6], 6.6%; in the data set on HeLa [8], 2.34%; with HeLa [12], 0.04%; with HeLa [13], 0.02%; with HeLa [14], 9.59%. The Activity in the data set with HeLa [21] is given as 4.49%. Moreover, the IC50 in the data set with A549 was over 50 µM; in the data set with HT-29 it was over 50 µM; with HeLa [20], 35 µM. Further, the inhibition result in data set [2] and in data set [11] was “Dose-dependent effect” throughout. Further, the inhibition result in data set [3] is “Active”. Besides, the inhibition result in data set [4], in data set [18] and in [19] was “inactive” throughout. Moreover, in the data set on HeLa [5], the viability at 20 µM was determined as 84.1%. The CL/F in [7] is 105 mL/min/kg. Moreover, the result in [9] was inactive. Moreover, in data set [10], the AUC(0-inf) was 11200 ng·h/mL. In addition, the Vd/F in data set [15] turned out to be 0.08 L/kg. In addition, the Tmax in [16] is 2 h. The viability at 10 µM in the data set on HeLa [17] stood at 92.3%.
